Columns and labels:
[1] = folding enthalpy; higher = less favourable; fluorescence melt of hairpins on a sequencing array, two-state fit; settings: sodium 0.088 M
Procedure, shortened: (§1)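 Melting temperature and folding enthalpy were obtained by bootstrapped two-state fitting. Fits used Cy3 fluorescence of library hairpins with annealed Cy3 and quencher oligos on a sequenced MiSeq flow cell, imaged in 50 mM Na-HEPES pH 8.0, 25 mM NaCl in 2.5 °C steps up to 60 °C and normalised to pre-quench Cy3 and control constructs. Four replicates were combined by inverse-variance weighting, and fitted temperatures were raised by 9.35 °C to match UV melts.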

[2] = melting temperature; fluorescence melt of hairpins on a sequencing array, two-state fit, raised by 9.35 °C to match UV melts; settings: sodium 0.088 M
Procedure, shortened: as §1

| Sequence | folding enthalpy [1] [kcal/mol] | Tm [2] [°C] |
| --- | --- | --- |
| GCAAATGGAAACATTCGC ((.((((....)))).)) | -28.5 | 38.4 |
| GCAAATGGAAACGTTTGC (((((.(....).))))) | -38.1 | 49.6 |
| GCAACAACGAAAGTTTGC (((..(((....)))))) | -25 | 36.1 |
| GCAACAGGAAACCGTTGC (((((.(....).))))) | -43.8 | 50.4 |
| GCAACAGGAAACTGTTGC (((((((....))))))) | -40.3 | 68.5 |
| GCAACCACGAAAGTGTGC (((..(((....)))))) | -17.4 | 41.7 |
| GCAACCGAAAGGTATTGC ((((((....)))..))) | -18.3 | 39.9 |
| GCAACCGAAAGGTCGTGC ((((((....)))..))) | -17.6 | 38.1 |
| GCAACCGAAAGGTGGTGC ((((((....)))..))) | -20.8 | 48.6 |
| GCAACCGAAAGGTTCTGC ((((((....)))..))) | -14.9 | 41.8 |
| GCAACCGGAAACGGTCAC (..((((....))))..) | -8.88 | 24.9 |
| GCAACGACGAAAGTCTGC (((..(((....)))))) | -16.6 | 40.5 |
| GCAACGCCGAAAGGCTGC (((..(((....)))))) | -15.4 | 47.8 |
| GCAACGCGAAAGCCATGC (((..((....))..))) | -7.42 | 29.1 |
| GCAACGCGAAAGCCTCGC ((.(.((....)).).)) | -7.26 | 30.9 |
| GCAACGCGAAAGCGCGGC ((..(((....)))..)) | -14.8 | 48.1 |
| GCAACGGGAAACCATCGC ((.(.((....)).).)) | -12.5 | 27 |
| GCAACGGGAAACCATTGC ((((.((....)).)))) | -26.8 | 41.5 |
| GCAACTCCGAAAGGATGC (((..(((....)))))) | -19.8 | 38.1 |
| GCAACTCGAAAGAGATGC (((.(((....))).))) | -40.1 | 53.8 |
| GCAACTGAAAAGTTGC ((((((....)))))) | -36.6 | 62.5 |
| GCAACTGGAAACAATTGC ((((.((....)).)))) | -32.8 | 34.5 |
| GCAAGAGCGAAAGCTTGC (((..(((....)))))) | -22.8 | 51.9 |

| Sequence | folding enthalpy [1] [kcal/mol] | Tm [2] [°C] |
| --- | --- | --- |
| GCAAGAGGAAACCCTTGC (((((.(....).))))) | -25.9 | 45.3 |
| GCAAGAGGAAACTCTTAC (.(((((....))))).) | -14.6 | 28 |
| GCAAGCCGAAAGGCCTGC (((.(((....))).))) | -23.3 | 54 |
| GCAAGCCGAAAGGCGTGC (((.(((....))).))) | -18.9 | 68.7 |
| GCAAGCCGAAAGGCTGC (((.(((....)))))) | -18.8 | 68.5 |
| GCAAGCGAAAGCTAATGC ((((((....)))..))) | -15.5 | 39.4 |
| GCAAGCGAAAGCTACTGC ((((((....)))..))) | -13.2 | 37.3 |
| GCAAGCGAAAGCTATGC ((((((....))).))) | -23 | 51.2 |
| GCAAGCGAAAGCTCCTGC ((((((....)))..))) | -10.1 | 30.9 |
| GCAAGCGAAAGCTCGTGC ((((((....)))..))) | -15.1 | 37.4 |
| GCAAGCGAAAGCTGTGC ((((((....))).))) | -15.8 | 55.9 |
| GCAAGCGCGAAAGCGTGC (((..(((....)))))) | -12.5 | 47.5 |
| GCAAGGCGAAAGCATCGC ((.(.((....)).).)) | -14.4 | 37.3 |
| GCAAGGCGAAAGCCATGC (((.(((....))).))) | -32.8 | 57.9 |
| GCAAGGCGAAAGCCCAGC ((..(((....)))..)) | -13.1 | 45.9 |
| GCAAGGCGAAAGCCCCGC ((..(((....)))..)) | -10.7 | 37 |
| GCAAGGCGAAAGCCCGGC ((..(((....)))..)) | -17.4 | 45.9 |
| GCAAGGCGAAAGCCGAGC ((..(((....)))..)) | -29.1 | 65 |
| GCAAGGCGAAAGCCGTGC (((.(((....))).))) | -22.8 | 68 |
| GCAAGGCGAAAGCTTCGC ((.(.((....)).).)) | -12.2 | 40.9 |
| GCAAGGGAAACCTTGC ((((((....)))))) | -37.9 | 60.1 |
| GCAAGGGGAAACCCCTAC (.(.(((....))).).) | -12 | 28.7 |
| GCAAGTCGAAAGACCTGC (((.(((....))).))) | -29.6 | 47.9 |

— the array DNA melting data of Ke et al. (doi:10.1101/2024.01.08.574731)
